Screening results (PubChem BioAssay)
Apaf-1 inh – inhibitors of human Apaf-1 apoptosome, primary screen, biochemical, DEVD-Rh110 fluorescence, uHTS; AID 489030, 2010; inhibition, % at 20 µM; Apoptotic protease-activating factor 1 (Homo sapiens), O14727; reconstituted apoptosome caspase-3 activity; 330,000 tested, 0.71% active; active = inhibition of at least 40% at 20 µM;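 also: plate controls were DMSO wells for no effect and DEVD-CHO caspase inhibitor wells for full effect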
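Assay system – apoptosome proteins · Medium – Hepes buffer, pH 7.5 · Also added – cytochrome c with DEVD-Rh110 · Timing – 30 min compound preincubation, 50 min activation, room temperature · Detection – Rh110 fluorescence, excitation 480 nm, emission 540 nm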
ZTA counter – counter-screen for EBNA-1 inhibitors: inhibitors of Epstein-Barr virus ZTA; P03206; 320,000 tested, 0.15% active; ZTA-DNA binding, fluorescence polarization; inhibition, % at 11 µM; in the data active = inhibition above about 33%
Target sequence (P03206 whole entry, looked up): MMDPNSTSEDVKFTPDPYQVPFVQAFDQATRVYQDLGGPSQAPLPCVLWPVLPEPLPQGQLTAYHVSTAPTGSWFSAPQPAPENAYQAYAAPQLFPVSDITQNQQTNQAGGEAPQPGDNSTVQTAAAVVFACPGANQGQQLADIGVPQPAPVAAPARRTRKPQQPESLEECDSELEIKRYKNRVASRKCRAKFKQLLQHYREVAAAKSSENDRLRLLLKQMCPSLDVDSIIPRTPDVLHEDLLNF
EBNA-1 inhibitor – EBNA-1 DNA-binding inhibitors, primary screen, biochemical, fluorescence polarization | inhibition, % at 14.8 µM | 300,000 tested, 0.34% active | AID 1950, 2009; in the data active = inhibition above about 28%
UBC13 inh – UBC13 polyubiquitin chain formation inhibitors, primary screen, biochemical, TR-FRET, uHTS; Ubiquitin-conjugating enzyme E2 N (Homo sapiens), P61088; inhibition, % at 20 µM; 330,000 tested, 0.47% active; in the data active = inhibition above about 45%, passing the limit was not always enough
Target sequence (P61088 whole entry, looked up): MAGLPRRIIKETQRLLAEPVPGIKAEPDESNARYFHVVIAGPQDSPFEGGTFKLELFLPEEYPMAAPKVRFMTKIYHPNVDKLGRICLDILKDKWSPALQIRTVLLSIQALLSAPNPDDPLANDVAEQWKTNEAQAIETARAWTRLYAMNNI
PfG6PD inh – PfG6PD enzyme inhibitors, primary screen, biochemical, fluorescence intensity, uHTS; glucose-6-phosphate dehydrogenase-6-phosphogluconolactonase (Plasmodium falciparum 3D7); 350,000 tested, 0.78% active; PfGluPho enzyme, NADPH resazurin-diaphorase fluorescence; AID 504690, 2011; inhibition, % at 20 µM;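 active = inhibition reaching at least a set limit at 20 µM in the primary screen, cut at about 59% in these data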;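 also: 0% = DMSO wells with substrate and 100% = DMSO wells lacking glucose-6-phosphate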
PfM18AAP inh – PfM18AAP inhibitors, malaria aminopeptidase, primary screen, biochemical, QFRET, recombinant enzyme; H-Glu-NHMec fluorogenic cleavage; 290,000 tested, 1.2% active; M18 aspartyl aminopeptidase (Plasmodium falciparum 3D7); inhibition, % at 7.35 µM;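 active = inhibition above the campaign mean inhibition over all tested compounds plus 3 SD, cut at about 28% in these data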;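 also: 0% = plate median of test compound wells and 100% = 2 mM ZnCl2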
Apaf-1 inh conf – Apaf-1 inhibitors, single-dose retest, confirmation, biochemical, fluorescence, DEVD-Rh110, 20 µM; inhibition, % at 20 µM; reconstituted apoptosome, caspase-3 DEVD-Rh110 fluorescence; shares compounds with Apaf-1 inh; 1,800 tested, 25% active;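 active = mean inhibition of at least 40% at 20 µM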;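 also: plate controls were DMSO wells for no effect and DEVD-CHO caspase inhibitor control wells for full effect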
Rh110 interf inh – Rh110 fluorescence interference by putative Apaf-1 inhibitors, confirmation, artefact control for Apaf-1 inhibitor project, biochemical, 20 µM; shares compounds with Apaf-1 inh; quenched caspase reaction; activation (fluorescence interference), % at 20 µM; 1,800 tested, under 10 active; AID 504615, 2011;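 active = signal rise of 40% or more at 20 µM, treated as a fluorescence artifact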
Apaf1 inh interf – fluorescence interference of Apaf-1 inhibitor hits, dose response, artefact control for Apaf-1 inhibitor project | shares compounds with Apaf-1 inh | fluorescence interference counterscreen, Apaf-1 assay format | IC50, µM | 460 tested, under 10 active; call rule not given here
* hit, by the source's call; nt = not tested or not shown. Compounds with a hit are over-represented: about 2.9% of the library has one in this group of screens.

SMILES	Apaf-1 inh	ZTA counter	EBNA-1 inhibitor	UBC13 inh	PfG6PD inh	PfM18AAP inh	Apaf-1 inh conf	Rh110 interf inh	others
CCN(C(=S)Nc1cccnc1)c1cccc2ccccc12	85*	12	3	-8	17	0	12	-4
COC(=O)C1=C(C)N(Cc2ccccc2)C(=NCc2ccccc2)N[C@H]1c1ccccc1	47*	nt	nt	32	2	nt	13	18
CC(=O)N(Cc1nc2sc(C)c(C)c2c(=O)[nH]1)C1CCCC1	4	12	5	2	-2	-10	nt	nt
Cc1c(CCC(C)C)c(=O)n2c([nH]c3ccccc32)c1C#N	60*	7	0	-4	-12	5	65*	-2	Apaf1 inh interf=>100
COc1ccc(C2(c3ccc(OC)cc3)NC(=O)N(CC(=O)Nc3ccc(N4CCOCC4)cc3)C2=O)cc1	41*	-4	-18	-6	2	nt	28	2
COc1ccc(-c2cccc3c2NC(=O)C3=O)cc1OC	16	nt	nt	-18	3	nt	nt	nt
CCOc1ccc(NC(=S)Nc2cccc3cnccc23)cc1	96*	3	-1	-27	32	2	17	-4
CCCCCn1c(NC(=O)c2ccco2)c(S(=O)(=O)c2ccc(C)cc2)c2nc3ccccc3nc21	63*	13	3	-36	17	-16	34	13
COc1ccc(CNc2ccc3cn[nH]c3c2)c(OC)c1OC	46*	-5	-6	6	40	18	39	-2
COc1ccc(C(CNC(=O)C2CC(=O)N(Cc3ccccc3)C2)N2CCOCC2)cc1 (stereo unspecified)	-13	5	nt	-2	-18	nt	nt	nt
COCCN(C(=O)CSc1nc(N)cc(=O)[nH]1)c1c(N)n(Cc2ccccc2)c(=O)[nH]c1=O	45*	1	4	0	-11	nt	2	4
COc1ccc2c(C)c(C(=O)N3CCN(Cc4ccccc4)CC3)oc2c1	16	nt	nt	-3	-17	4	nt	nt
COc1ccc2nc(N(CCN(C)C)C(=O)c3ccc4ncsc4c3)sc2c1	nt	nt	nt	nt	34	nt	nt	nt
CCOc1ccc(NC(=S)Nc2cccc3ccccc23)cc1	66*	-1	7	-24	17	10	-16	1
Nc1c(C(=O)NCC2CCCO2)c2nc3ccccc3nc2n1-c1ccccc1 (stereo unspecified)	60*	8	-2	-9	-3	-9	27	9
COc1ccc(S(=O)(=O)N2CCCCCC2)cc1C(=O)N(C)Cc1c(F)cccc1Cl	43*	-2	nt	23	3	nt	31	4
O=C(CC12CC3CC(CC(C3)C1)C2)N1CCN(S(=O)(=O)c2cccs2)CC1	-2	1	-1	7	5	-5	nt	nt
COCCSc1nc(N)c(NC(=O)c2ccco2)c(=O)[nH]1	-5	11	6	3	-5	1	nt	nt
CC(C)c1nc2oc3c(N(C)CCO)ncnc3c2c2c1CCC2	9	5	2	-2	29	-3	nt	nt
O=c1[nH]c(C2CCCN(S(=O)(=O)c3ccccc3F)C2)nc2c1nnn2Cc1ccccc1Cl (stereo unspecified)	41*	6	-3	0	-27	-3	35	14
COc1ccc(C(=O)N(Cc2ccccc2)c2cccc(C)c2)cc1S(=O)(=O)N1CCOCC1	45*	-21	4	5	-2	nt	35	4
Nc1nc(=S)c2ncn([C@@H]3O[C@H](CO)[C@@H](O)[C@H]3O)c2[nH]1	15	17	-3	-20	43	nt	nt	nt
CCc1noc(C)c1C(=O)N1CCN(S(=O)(=O)c2ccc(Cl)cc2)CC1	-8	1	nt	5	9	nt	nt	nt
Cc1ccc2c(c1)c(=O)c1c3n2CCN(C(=O)CCl)C3CC1 (stereo unspecified)	64*	10	2	-50	27	-11	18	-7
Cc1ccc(S(=O)(=O)NC2=C(N3CCN(c4ccccc4F)CC3)C(=O)c3ccccc3C2=O)cc1	76*	4	0	-107	11	-11	20	2
SMILES	Apaf-1 inh	ZTA counter	EBNA-1 inhibitor	UBC13 inh	PfG6PD inh	PfM18AAP inh	Apaf-1 inh conf	Rh110 interf inh	others
O=C(COC(=O)c1ccccc1)NCC1CCCO1 (stereo unspecified)	56*	-3	-1	0	-10	5	5	1
N#Cc1c(N)n(CCNC(=O)c2cccs2)c2nc3ccccc3nc12	90*	-15	-5	-29	-2	-1	17	5
Fc1ccc(COc2cccc(CNCc3ccncc3)c2)cc1	9	-10	-4	-13	-2	-18	nt	nt
Cc1[nH]n(-c2ccccc2)c(=O)c1N=Nc1nccs1	73*	-6	17	-207	2	-2	35	19
O=C(NCc1ccccc1Cl)c1ccccc1CCc1ccccc1	15	-12	-1	-8	2	-5	nt	nt
CCOc1cc(CNc2ccc3cn[nH]c3c2)ccc1OC	85*	16	-5	-22	33	18	49*	-2	Apaf1 inh interf=>100
Cc1ccc(-c2nnc(NC(=O)Cc3ccc(F)cc3)o2)c(C)c1	0	-3	8	-8	-7	5	nt	nt
NNC(=O)c1sc2nc(N3CCOCC3)c3c(c2c1N)CCCC3	10	-15	1	0	8	-2	nt	nt
COc1ccccc1NC(=O)c1ccc(NS(=O)(=O)c2ccc(F)c(F)c2F)cc1	1	11	10	-2	-19	-7	nt	nt
COc1ccc2ccccc2c1C(O)c1nccn1C (stereo unspecified)	41*	-4	2	-35	7	-8	10	-2
Cc1cccc(NC(=S)Nc2cccc3ccccc23)c1	93*	-5	6	-62	22	15	21	3
COc1ccc([C@H]2[C@@H]3C=CCC[C@@]3(C)C(=O)N2Cc2ccccc2)cc1Cl	22	-2	-3	2	-15	nt	nt	nt
Cc1sc2nc(CSCC(=O)Nc3ccc(Cl)cc3F)[nH]c(=O)c2c1C	4	nt	nt	0	12	nt	nt	nt
Cc1ccc(C(=O)O)cc1NC(=O)CSc1nnc(-c2ccccc2F)n1C1CCCCC1	-11	nt	nt	8	-20	nt	nt	nt
Cc1c2ccccc2nc2c(F)c(NCCO)c(F)c(F)c12	54*	0	1	-38	-17	19	22	0
